Measured values from ChEMBL document CHEMBL3872252, “New bithiazolyl hydrazones: Novel synthesis, characterization and antitubercular evaluation” (Bioorg Med Chem Lett, 2017).
In brackets after ≈: the same amount, converted by molar mass.

Key:
Pseudomonas aeruginosa [1] = test: Growth inhibition of Pseudomonas aeruginosa at 10 ug/ml; type: functional; settings: read-out: GI
Staphylococcus aureus [2] = test: Growth inhibition of Staphylococcus aureus at 3 ug/ml; type: functional; settings: read-out: GI
In short: (§1)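 Screened against Gram-negative E. coli and P. aeruginosa and Gram-positive S. aureus and B. subtilis. Compound was tested at 3 µg/ml, and the read-out is percent growth inhibition.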

[3] = Selectivity index, ratio of GI50 for human THP1 cells to MIC90 for Mycobacterium tuberculosis H37Ra ATCC 25177 active stage; type: toxicity, cell-based, THP-1; settings: read-out: Selectivity Index
In short: (§2)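 Cytotoxicity was measured on human MCF-7, HCT116 and THP-1 cells by MTT assay, with paclitaxel as reference. GI50 is the concentration inhibiting 50% of cell growth. The selectivity index is GI50 for the given cell line divided by MIC90 for the given mycobacterial strain and stage.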

[4] = Selectivity index, ratio of GI50 for human MCF7 cells to MIC90 for Mycobacterium tuberculosis H37Ra ATCC 25177 dormant stage; type: toxicity, cell-based; settings: read-out: Selectivity Index
In short: (§3)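 Cytotoxicity was measured on human MCF-7, HCT116 and THP-1 cells by MTT assay, with paclitaxel as reference. The selectivity index is GI50 for the given cell line divided by MIC90 for the given mycobacterial strain and stage.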

[5] = Selectivity index, ratio of GI50 for human MCF7 cells to MIC90 for Mycobacterium bovis BCG ATCC 35743 active stage; type: toxicity, cell-based; settings: read-out: Selectivity Index; in short: as §2
Bacillus subtilis [6] = test: Growth inhibition of Bacillus subtilis at 30 ug/ml; type: functional; settings: read-out: GI
Pseudomonas aeruginosa [7] = test: Growth inhibition of Pseudomonas aeruginosa at 30 ug/ml; type: functional; settings: read-out: GI
Staphylococcus aureus [8] = test: Growth inhibition of Staphylococcus aureus at 10 ug/ml; type: functional; settings: read-out: GI
[9] = Selectivity index, ratio of GI50 for human HCT116 cells to MIC90 for Mycobacterium tuberculosis H37Ra ATCC 25177 active stage; type: toxicity, cell-based, HCT-116; settings: read-out: Selectivity Index; in short: as §2
[10] = Cytotoxicity against human MCF7 cells by MTT assay; type: toxicity, cell-based; settings: for GI50: MCF7 cells; for GI90: mcf7
Pseudomonas aeruginosa [11] = test: Growth inhibition of Pseudomonas aeruginosa at 3 ug/ml; type: functional; settings: read-out: GI; in short: as §1
[12] = Antitubercular activity against Mycobacterium tuberculosis H37Ra ATCC 25177 dormant stage infected in human THP1 cells measured on day 12 by nitrate reductase assay; type: functional, THP-1; settings: ATCC 25177, 288 h
Bacillus subtilis [13] = test: Growth inhibition of Bacillus subtilis at 3 ug/ml; type: functional; settings: read-out: GI; in short: as §1
[14] = Antitubercular activity against Mycobacterium bovis BCG ATCC 35743 active stage measured on day 8 by nitrate reductase based two-fold dilution assay; type: functional, Mycobacterium bovis BCG str. ATCC 35743; settings: Mycobacterium tuberculosis variant bovis BCG, ATCC 35743, 192 h
[15] = Selectivity index, ratio of GI50 for human MCF7 cells to MIC90 for Mycobacterium bovis BCG ATCC 35743 dormant stage; type: toxicity, cell-based; settings: read-out: Selectivity Index; in short: as §3
[16] = Selectivity index, ratio of GI50 for human THP1 cells to MIC90 for Mycobacterium tuberculosis H37Ra ATCC 25177 dormant stage; type: toxicity, cell-based, THP-1; settings: read-out: Selectivity Index; in short: as §3
[17] = Selectivity index, ratio of GI50 for human HCT116 cells to MIC90 for Mycobacterium bovis BCG ATCC 35743 dormant stage; type: toxicity, cell-based, HCT-116; settings: read-out: Selectivity Index; in short: as §3
[18] = Cytotoxicity against human HCT116 cells by MTT assay; type: toxicity, cell-based, HCT-116; settings: for GI50: HCT116 cells; for GI90: hct-116
[19] = Selectivity index, ratio of GI50 for human HCT116 cells to MIC90 for Mycobacterium tuberculosis H37Ra ATCC 25177 dormant stage; type: toxicity, cell-based, HCT-116; settings: read-out: Selectivity Index; in short: as §3
[20] = Selectivity index, ratio of GI50 for human THP1 cells to MIC90 for Mycobacterium bovis BCG ATCC 35743 active stage; type: toxicity, cell-based, THP-1; settings: read-out: Selectivity Index; in short: as §2
[21] = Antitubercular activity against Mycobacterium bovis BCG ATCC 35743 dormant stage measured on day 12 by nitrate reductase based two-fold dilution assay; type: functional, Mycobacterium bovis BCG str. ATCC 35743; settings: Mycobacterium tuberculosis variant bovis BCG, ATCC 35743, 288 h
[22] = Cytotoxicity against human THP1 cells by MTT assay; type: toxicity, cell-based, THP-1; settings: for GI50: THP1 cells; for GI90: thp-1
[23] = Antitubercular activity against Mycobacterium tuberculosis H37Ra ATCC 25177 active stage measured on day 8 by XTT reduction menadione based two-fold dilution assay; type: functional; settings: ATCC 25177, 192 h
In short: (§4)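 M. tuberculosis H37Ra ATCC 25177 was exposed to 0.7–100 μg/mL in two-fold steps (0.7, 1.5, 3.1 … 100). Active stage was read after 8 days and dormant stage after 12 days of incubation. Inhibition was read by XTT reduction menadione assay (XRMA), absorbance 470 nm. MIC90 is the concentration giving ≥90% inhibition (µg/mL).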

Escherichia coli [24] = test: Growth inhibition of Escherichia coli at 10 ug/ml; type: functional; settings: read-out: GI
[25] = Selectivity index, ratio of GI50 for human MCF7 cells to MIC90 for Mycobacterium tuberculosis H37Ra ATCC 25177 active stage; type: toxicity, cell-based; settings: read-out: Selectivity Index; in short: as §2
[26] = Selectivity index, ratio of GI50 for human THP1 cells to MIC90 for Mycobacterium bovis BCG ATCC 35743 dormant stage; type: toxicity, cell-based, THP-1; settings: read-out: Selectivity Index; in short: as §3
Bacillus subtilis [27] = test: Growth inhibition of Bacillus subtilis at 10 ug/ml; type: functional; settings: read-out: GI
Staphylococcus aureus [28] = test: Growth inhibition of Staphylococcus aureus at 30 ug/ml; type: functional; settings: read-out: GI
Escherichia coli [29] = test: Growth inhibition of Escherichia coli at 30 ug/ml; type: functional; settings: read-out: GI
[30] = Antitubercular activity against Mycobacterium tuberculosis H37Ra ATCC 25177 dormant stage measured on day 12 by XTT reduction menadione based two-fold dilution assay; type: functional; settings: ATCC 25177, 288 h; in short: as §4
Escherichia coli [31] = test: Growth inhibition of Escherichia coli at 3 ug/ml; type: functional; settings: read-out: GI; in short: as §1
[32] = Antitubercular activity against Mycobacterium tuberculosis H37Ra ATCC 25177 active stage infected in human THP1 cells measured on day 8 by nitrate reductase assay; type: functional, THP-1; settings: ATCC 25177, 192 h
[33] = Selectivity index, ratio of GI50 for human HCT116 cells to MIC90 for Mycobacterium bovis BCG ATCC 35743 active stage; type: toxicity, cell-based, HCT-116; settings: read-out: Selectivity Index; in short: as §2

| SMILES | inhibition of growth at 10 µg/mL (Pseudomonas aeruginosa [1]) [%] | inhibition of growth at 3 µg/mL (Staphylococcus aureus [2]) [%] | selectivity ratio [3] | selectivity ratio [4] | selectivity ratio [5] | inhibition of growth at 30 µg/mL (Bacillus subtilis [6]) [%] | inhibition of growth at 30 µg/mL (Pseudomonas aeruginosa [7]) [%] | inhibition of growth at 10 µg/mL (Staphylococcus aureus [8]) [%] | selectivity ratio [9] | GI50 [10] [µg/mL] | GI90 [10] [µg/mL] | inhibition of growth at 3 µg/mL (Pseudomonas aeruginosa [11]) [%] | MIC90 [12] [µg/mL] | inhibition of growth at 3 µg/mL (Bacillus subtilis [13]) [%] | IC50 [14] [µg/mL] | MIC90 [14] [µg/mL] | selectivity ratio [15] | selectivity ratio [16] | selectivity ratio [17] | GI50 [18] [µg/mL] | further results |
| --- | --- | --- | --- | --- | --- | --- | --- | --- | --- | --- | --- | --- | --- | --- | --- | --- | --- | --- | --- | --- | --- |
| C/C(=N\Nc1nc(-c2ccccc2)cs1)c1sc(-c2ccccc2)nc1C | 53.8 | 11.6 | 11 | 8 | 5 | 75.5 | 78.2 | 53.6 | 11 | > 100 | > 100 | 10.2 | 12 (≈ 30.7 µM) | 4.82 | 8.75 (≈ 22.4 µM) | 21.2 (≈ 54.3 µM) | 5 | 8 | 5 | > 100 | GI90 [18]: > 100 µg/mL; selectivity ratio [19]: 8; selectivity ratio [20]: 5; IC50 [21]: 7.95 µg/mL (≈ 20.4 µM); MIC90 [21]: 18.7 µg/mL (≈ 47.9 µM); GI50 [22]: > 100 µg/mL; GI90 [22]: > 100 µg/mL; IC50 [23]: 0.17 µg/mL (≈ 0.435 µM); MIC90 [23]: 9.46 µg/mL (≈ 24.2 µM); inhibition of growth at 10 µg/mL (Escherichia coli [24]): 56.6%; selectivity ratio [25]: 11; selectivity ratio [26]: 5; inhibition of growth at 10 µg/mL (Bacillus subtilis [27]): 50.1%; inhibition of growth at 30 µg/mL (Staphylococcus aureus [28]): 77.2%; inhibition of growth at 30 µg/mL (Escherichia coli [29]): 78.5%; IC50 [30]: 0.98 µg/mL (≈ 2.51 µM); MIC90 [30]: 12.8 µg/mL (≈ 32.7 µM); inhibition of growth at 3 µg/mL (Escherichia coli [31]): 17.5%; MIC90 [32]: 15.6 µg/mL (≈ 39.9 µM); selectivity ratio [33]: 5 |
| C/C(=N\Nc1nc(-c2ccc(C)cc2)cs1)c1sc(C)nc1C | 83.5 | 78.6 | 1 | 2 | 1 | 69.9 | 72.8 | 82.4 | 1 | > 100 | > 100 | 79.6 | 82.8 (≈ 242 µM) | 76.9 | 17.9 (≈ 52.4 µM) | 54.8 (≈ 160 µM) | 10 | 2 | 10 | > 100 | GI90 [18]: > 100 µg/mL; selectivity ratio [19]: 2; selectivity ratio [20]: 1; IC50 [21]: 9.67 µg/mL (≈ 28.2 µM); MIC90 [21]: 83.2 µg/mL (≈ 243 µM); GI50 [22]: > 100 µg/mL; GI90 [22]: > 100 µg/mL; IC50 [23]: 11.1 µg/mL (≈ 32.3 µM); MIC90 [23]: > 100 µg/mL; inhibition of growth at 10 µg/mL (Escherichia coli [24]): 83.3%; selectivity ratio [25]: 1; selectivity ratio [26]: 10; inhibition of growth at 10 µg/mL (Bacillus subtilis [27]): 81%; inhibition of growth at 30 µg/mL (Staphylococcus aureus [28]): 72%; inhibition of growth at 30 µg/mL (Escherichia coli [29]): 73.7%; IC50 [30]: 8.35 µg/mL (≈ 24.4 µM); MIC90 [30]: 65.8 µg/mL (≈ 192 µM); inhibition of growth at 3 µg/mL (Escherichia coli [31]): 79.8%; MIC90 [32]: 74.3 µg/mL (≈ 217 µM); selectivity ratio [33]: 1 |
| COc1ccc(-c2csc(N/N=C(\C)c3sc(C)nc3C)n2)cc1 | 73.5 | 72.8 | 1 | 5 | 1 | 64.7 | 67.8 | 72.7 | 1 | > 100 | > 100 | 73.6 | 46.2 (≈ 129 µM) | 70.7 | 7.37 (≈ 20.6 µM) | 67.3 (≈ 188 µM) | 12 | 5 | 12 | > 100 | GI90 [18]: > 100 µg/mL; selectivity ratio [19]: 5; selectivity ratio [20]: 1; IC50 [21]: 8.41 µg/mL (≈ 23.5 µM); MIC90 [21]: 24 µg/mL (≈ 67.1 µM); GI50 [22]: > 100 µg/mL; GI90 [22]: > 100 µg/mL; IC50 [23]: 0.88 µg/mL (≈ 2.45 µM); MIC90 [23]: 74.1 µg/mL (≈ 207 µM); inhibition of growth at 10 µg/mL (Escherichia coli [24]): 74.3%; selectivity ratio [25]: 1; selectivity ratio [26]: 12; inhibition of growth at 10 µg/mL (Bacillus subtilis [27]): 70.6%; inhibition of growth at 30 µg/mL (Staphylococcus aureus [28]): 67.2%; inhibition of growth at 30 µg/mL (Escherichia coli [29]): 69.2%; IC50 [30]: 1.24 µg/mL (≈ 3.46 µM); MIC90 [30]: 20.5 µg/mL (≈ 57.2 µM); inhibition of growth at 3 µg/mL (Escherichia coli [31]): 74.4%; MIC90 [32]: 48.2 µg/mL (≈ 135 µM); selectivity ratio [33]: 1 |
